According to ChEMBL document CHEMBL3046072, “Plant P5C reductase as a new target for aminomethylenebisphosphonates” (J Agric Food Chem, 2007):

Experiments:
[1] = biological target: T1, Pyrroline-5-carboxylate reductase (Arabidopsis thaliana) (UniProt P54904); assay: Inhibition of Arabidopsis thaliana P5C reductase catalytic activity assessed as inhibition of NADH oxidation at 340 nm OD at 0.2 mM by NADH oxidation assay; design: scale not given: the % may be the effect or the level left
T1 sequence (whole entry): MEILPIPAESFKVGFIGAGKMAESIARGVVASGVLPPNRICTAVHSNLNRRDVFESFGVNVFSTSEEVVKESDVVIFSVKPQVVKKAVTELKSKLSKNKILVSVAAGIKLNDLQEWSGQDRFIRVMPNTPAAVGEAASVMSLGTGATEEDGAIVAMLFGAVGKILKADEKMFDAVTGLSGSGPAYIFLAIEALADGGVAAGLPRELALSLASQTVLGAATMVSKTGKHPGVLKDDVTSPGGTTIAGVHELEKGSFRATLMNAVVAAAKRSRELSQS

[2] = biological target: T1, Pyrroline-5-carboxylate reductase (Arabidopsis thaliana); assay: Inhibition of Arabidopsis thaliana P5C reductase catalytic activity assessed as […] at 535 nm OD at 0.5 mM by P5C utilization assay; design: scale not given: the % may be the effect or the level left
How it was run: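 The partially purified Arabidopsis enzyme was run in the same Tris pH 8.0/MgCl2/DL-P5C/NADH mix with compound at 0.5 mM, at 35 °C. Aliquots taken every 40 s received Na acetate and 0.15% ninhydrin in acetic acid, then 10 min at 55 °C. Residual P5C was read at 535 nm (ε 4600 M⁻¹ cm⁻¹). At least three replicates; activity given as % of untreated control.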

[3] = biological target: 3-phosphoshikimate 1-carboxyvinyltransferase (Spinacia oleracea); assay: Inhibition of Spinacia oleracea (spinach) EPSP synthase activity; details: read-out: I50
[4] = biological target: T2, Pyrroline-5-carboxylate reductase (Arabidopsis thaliana, UniProt P54904); assay: Noncompetitive inhibition of Arabidopsis thaliana P5C reductase by Lineweaver-Burk plot
T2 sequence (P54904 whole entry): T1 sequence (whole entry)

[5] = biological target: 3-phosphoshikimate 1-carboxyvinyltransferase (Nicotiana tabacum); assay: Inhibition of EPSP synthase in Nicotiana tabacum (tobacco) cells; details: read-out: I50
[6] = biological target: T2, Pyrroline-5-carboxylate reductase; assay: Noncompetitive inhibition of Arabidopsis thaliana P5C reductase by Lineweaver-Burk plot in presence of NADPH
[7] = biological target: T2, Pyrroline-5-carboxylate reductase; assay: Uncompetitive inhibition of Arabidopsis thaliana P5C reductase by Dixon plot
[8] = biological target: T2, Pyrroline-5-carboxylate reductase; assay: Inhibition of Arabidopsis thaliana P5C reductase catalytic activity; details: read-out: I50
How it was run: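 P5C reductase partially purified from A. thaliana Columbia suspension-cultured cells by ammonium sulfate cut and two DEAE-Sephacel steps. Assay at 35 °C: 100 mM Tris-HCl pH 8.0, 0.1 mM MgCl2, 2 mM DL-P5C, 0.25 mM NADH. Read as NADH oxidation at 340 nm, or as P5C loss by ninhydrin at 535 nm. Inhibitor neutralised to pH 7.4, tested over 0.010–5 mM. I50 from regression of % control activity versus log concentration.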

Row | SMILES | Activity [1] | Activity [2] | further results
1 | O=P(O)(O)C(Nc1cc(Cl)cc(Cl)c1)P(=O)(O)O [(3,5-DICHLOROPHENYLAMINO)METHYLENEDIPHOSPHONIC ACID] | 37.7% | 28% | IC50 [3]: 30 µM; Ki [4]: 199 µM; IC50 [5]: 30 µM; Ki [6]: 230 µM; Ki [7]: 10.3 µM
2 | O=P(O)(O)C(Nc1ccccc1)P(=O)(O)O | 98.3% | 114% | –
3 | O=P(O)(O)C(NCCc1ccc(O)cc1)P(=O)(O)O | 105% | 94.4% | –
4 | Cc1ccc(NC(P(=O)(O)O)P(=O)(O)O)cc1 | 110% | 98.2% | –
5 | O=[N+]([O-])c1cccc(NC(P(=O)(O)O)P(=O)(O)O)c1 | 102% | 96.4% | –
6 | O=P(O)(O)C(NCc1ccccn1)P(=O)(O)O | 118% | 92.9% | –
7 | O=P(O)(O)C(NCc1ccccc1)P(=O)(O)O | 98.5% | 100% | –
8 | O=P(O)(O)C(Nc1ccnc(Cl)c1)P(=O)(O)O | 91.2% | 97.9% | –
9 | NC(P(=O)(O)O)P(=O)(O)O [AMINOMETHYLENEBISPHOSPHONIC ACID] | 106% | 84.6% | IC50 [8]: 44 µM
10 | O=C(O)c1cccc(NC(P(=O)(O)O)P(=O)(O)O)c1 | 95% | 92.4% | –
11 | Cc1cccc(NC(P(=O)(O)O)P(=O)(O)O)n1 | 88.7% | 103% | –
12 | Cc1ccccc1CNC(P(=O)(O)O)P(=O)(O)O | 109% | 96.9% | –
13 | O=P(O)(O)C(Nc1ccncc1)P(=O)(O)O | 115% | 101% | –
14 | O=P(O)(O)C(Nc1ccc(Cl)nc1)P(=O)(O)O | 99.4% | 94.9% | –
15 | Cc1nc(NC(P(=O)(O)O)P(=O)(O)O)c(Br)cc1Br | 66.1% | 54.8% | IC50 [8]: 300 µM

Further lines, with some results ahead:

Row | Activity [1] | Activity [2] | SMILES | further results
16 | 110% | 91.7% | O=P(O)(O)C(Nc1ncccn1)P(=O)(O)O | –
17 | 96.3% | 94.1% | O=C(O)c1cccnc1NC(P(=O)(O)O)P(=O)(O)O | –
18 | 106% | 106% | Cc1ccnc(NC(P(=O)(O)O)P(=O)(O)O)c1 | –
19 | 104% | 100% | O=P(O)(O)C(Nc1ccc(Br)cn1)P(=O)(O)O | –
20 | 92% | 99.8% | O=P(O)(O)C(Nc1ncc(Br)cc1Br)P(=O)(O)O | –
21 | 114% | 104% | O=P(O)(O)C(Nc1ccccn1)P(=O)(O)O | –
22 | 108% | 93.8% | O=P(O)(O)C(NC1CCCCC1)P(=O)(O)O | –
23 | 109% | 102% | O=P(O)(O)C(Nc1cccnc1)P(=O)(O)O | –
24 | 106% | 89.9% | O=P(O)(O)C(Nc1ccc(I)cn1)P(=O)(O)O | –
25 | 101% | 92.4% | O=P(O)(O)C(Nc1ccc(Cl)cn1)P(=O)(O)O | –
26 | 105% | 97% | O=P(O)(O)C(Nc1ncc(Cl)cc1Cl)P(=O)(O)O | –
